Tests used:
Reverse transcriptase [1] = target: T1, Reverse transcriptase (Human immunodeficiency virus 1, UniProt Q9WKE8); experiment: Inhibition of HIV1 LAI reverse transcriptase wild type in presence of 5 mM ATP by heteropolymeric DNA polymerase assay
Outline: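 Heteropolymeric DNA assay with 5 mM ATP added: immobilized 18-mer primer, 5′-A12-(GTCA)5 50-mer template, dATP/dGTP/dCTP/BrdUTP at 1.0 μM each, HEPES 50 mM pH 7.3, MgCl2 10 mM. RT 30–100 pM, incubated at 33°C for 180 min. NaOH strand separation, then anti-BrdU-AP detection at 405 nm. IC50 fitted from seven inhibitor concentrations; two to four runs in duplicate.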

Reverse transcriptase [2] = target: T1, Reverse transcriptase; experiment: Inhibition of HIV1 pNL4-3 reverse transcriptase wild type pNL4-3 by heteropolymeric DNA polymerase assay
Outline: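 Heteropolymeric assay without ATP: plate-bound 18-mer DNA primer (~110 nM) with 50-mer 5′-A12-(GTCA)5 template (190 nM). dATP, dGTP, dCTP and BrdUTP at 1.0 μM each, in HEPES 50 mM pH 7.3, MgCl2 10 mM. RT 30–100 pM, 33°C for 180 min, then NaOH dehybridization and anti-BrdU-AP tracer read at 405 nm. IC50 from seven triphosphate concentrations; two to four runs in duplicate.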

Compound	IC50 (Reverse transcriptase [1]) [nM]	IC50 (Reverse transcriptase [2]) [nM]
Nc1nc2c(c(=O)[nH]1)NCN2[C@H]1C=C[C@@H](COP(=O)(O)OP(=O)(O)OP(=O)(O)O)C1 [Carbovir-Triphosphate]	900	1200
C[C@@H](Cn1cnc2c(N)ncnc21)OCP(=O)(O)OP(=O)(O)OP(=O)(O)O [Tenofovir diphospahte]	1300	1200
